In PubChem BioAssay:
Active and inactive are the calls of the source.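 How the source made its calls: active means active in primary screen and both duplicates, each dropping signal beyond three positive-control SD with fluorescence still positive; inactive means the rest.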

Target: Short transient receptor potential channel 6 (Mus musculus) (UniProt Q61143)
Experiment: TRPC6 blockade by TRPC4 inhibitor hits – cell-based, HEK293, membrane potential dye, duplicate, selectivity assay for TRPC4 inhibitor project, confirmation (AID 434948)
Details: HEK293 TRPC6, membrane potential dye fluorescence, at 10 µM, stimulated with maximal-effect acetylcholine
Summary of the method: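 Test system: TRPC6-expressing HEK293 cells / Probe or stimulus: acetylcholine at maximal (ECmax) concentration, added after compound / Schedule: dye 45 min RT, compound 110 s, agonist read 110 s / Technique: membrane potential dye fluorescence, kinetic read / Read-out basis: control-normalized integrated fluorescence ratio / Repeats: two replicates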

Chain of Short transient receptor potential channel 6 (Mus musculus) (Q61143 whole entry, looked up): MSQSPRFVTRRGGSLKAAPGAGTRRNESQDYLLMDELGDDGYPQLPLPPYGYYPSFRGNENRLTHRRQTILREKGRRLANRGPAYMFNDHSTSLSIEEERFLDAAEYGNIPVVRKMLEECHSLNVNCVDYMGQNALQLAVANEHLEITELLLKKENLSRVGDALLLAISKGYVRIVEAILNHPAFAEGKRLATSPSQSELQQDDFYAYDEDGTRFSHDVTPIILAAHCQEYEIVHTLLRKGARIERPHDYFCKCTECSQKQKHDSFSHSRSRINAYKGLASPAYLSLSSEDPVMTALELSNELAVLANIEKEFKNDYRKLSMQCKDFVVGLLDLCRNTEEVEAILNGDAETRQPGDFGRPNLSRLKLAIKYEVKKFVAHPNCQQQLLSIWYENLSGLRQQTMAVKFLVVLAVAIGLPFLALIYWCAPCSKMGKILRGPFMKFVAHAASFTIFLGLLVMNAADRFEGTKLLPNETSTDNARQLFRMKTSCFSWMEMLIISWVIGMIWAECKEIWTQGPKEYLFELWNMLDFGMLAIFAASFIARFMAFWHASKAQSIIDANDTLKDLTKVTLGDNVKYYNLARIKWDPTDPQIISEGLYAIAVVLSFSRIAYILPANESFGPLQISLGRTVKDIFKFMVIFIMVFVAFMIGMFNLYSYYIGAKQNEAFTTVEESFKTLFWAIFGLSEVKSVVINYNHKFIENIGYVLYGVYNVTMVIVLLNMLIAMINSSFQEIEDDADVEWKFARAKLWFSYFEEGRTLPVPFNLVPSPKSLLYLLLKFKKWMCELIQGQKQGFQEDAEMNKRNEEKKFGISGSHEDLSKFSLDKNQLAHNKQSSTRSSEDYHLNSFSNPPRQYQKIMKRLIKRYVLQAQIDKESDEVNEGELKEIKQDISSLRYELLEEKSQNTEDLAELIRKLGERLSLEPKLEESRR

| SMILES | outcome |
| --- | --- |
| O=C1/C(=C\c2cc(Cl)c(O)c(Cl)c2)SC(=S)N1Cc1ccccc1 | inactive |
| COc1ccc(C(=O)NC(=S)NNC(=O)c2c(-c3ccccc3)noc2C)cc1 | inactive |
| O=C(c1sc2ccccc2c1Cl)N(Cc1ccco1)C1CCS(=O)(=O)C1 (stereo not given) | inactive |
| Cc1cc(-c2ccc(C)c(S(=O)(=O)NCCCN(Cc3ccccc3)C(C)C)c2)on1 | inactive |
| CCc1nc(NCCc2ccccn2)c2nnn(Cc3ccccc3F)c2n1 | inactive |
| CN(C)CCCN(C(=O)c1ccc(S(=O)(=O)N2CCCc3ccccc32)cc1)c1nc2ccc(F)cc2s1 | inactive |
| CSCCC(NS(=O)(=O)c1ccc2c(c1)c(=O)n(C)c(=O)n2C)C(=O)NC1CCN(Cc2ccccc2)CC1 (stereo not given) | inactive |
| CCC1(c2ccc(F)cc2)NC(=O)N(CC(=O)c2cc(C)n(C3CC3)c2C)C1=O (stereo not given) | inactive |
| CN(C)CCCN(C(=O)c1ccc(C(=O)c2ccccc2)cc1)c1nc2ccc(F)cc2s1 | inactive |
| Cc1ccc(-n2cc(CNCC3CC(=O)N(C4CC4)C3)c(-c3cccc(C)c3)n2)cc1 (stereo not given) | inactive |
| CC1CCCN(CCCNC(=O)c2ccc3c(c2)N(Cc2ccccc2F)C(=O)c2ccccc2S3(=O)=O)C1 (stereo not given) | inactive |
| Cc1nc(/N=C(\N)NC(=O)NC2CCCCC2)nc2ccccc12 | inactive |
| COc1ccc(C(CNC(=O)c2cccc(NS(=O)(=O)c3ccc(C)c(F)c3)c2)N(C)C)cc1 (stereo not given) | inactive |
| CCN1CCN(c2ccc(S(=O)(=O)N3CCCCC3)cc2NC(=O)COc2ccccc2)CC1 | inactive |
| CCCN(CCC)CCCNC(=O)C1CCN(S(=O)(=O)c2cccc3nsnc23)CC1 | inactive |
